Assay results published in PMC12099175 (Chemistry (Weinheim an Der Bergstrasse, Germany), 2025).
“Also recorded” adds a separate entry of the source. No end group written: not given here.

Experiments:
Format in all cases: physicochemical
[1] = AFM surface morphology of amyloid fibrils; details: 1.5 mg/mL, pH 3.8, 24 h mixing at 37 °C, 5 µL dried on mica
Summary of the method: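 Hexapeptide at a final 1.5 mg/mL, pH 3.8, was stirred at 500–600 rpm at 37 °C for 24 h. This was the same stock used for FTIR and ECD. The 24-h solution was dropped on freshly cleaved mica and vacuum-dried for 24 h. Images were taken in dynamic mode near densely packed areas, with a 10×10 µm window and 512 pixels per line.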

[2] = Amyloid formation monitored by time-dependent far-UV ECD spectroscopy; details: for amyloidogenicity overall (in words): all tested conditions (H2O, 10% EtOH, 50% MeOH), FTIR, AFM; for amyloidogenicity overall (in words) / amyloid formation in 10% EtOH (in words) / amyloid formation in 50% MeOH (in words): ECD; for amyloid formation in 10% EtOH (in words): 10% EtOH:90% H2O (ε = 68.742); for amyloid formation in 10% EtOH (in words) / time to form amyloid in 50% MeOH / amyloid formation in 50% MeOH (in words) / time to form β-sheets / B-type ECD spectrum in water: 37 °C; for amyloid formation in 10% EtOH (in words) / amyloid formation in 50% MeOH (in words) / time to form β-sheets / B-type ECD spectrum in water: stirred 500–600 rpm; for time to form amyloid in 50% MeOH / amyloid formation in 50% MeOH (in words): 50% MeOH:50% H2O (ε = 51.347); for time to form amyloid in 50% MeOH: stirred; for time to form amyloid in 50% MeOH / time to form β-sheets / B-type ECD spectrum in water: ECD read-out; for time to form β-sheets / B-type ECD spectrum in water: 100% H2O
Summary of the method: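 Peptides were dissolved at 0.15–1.50 mg/mL in water, 10% EtOH or 50% MeOH. Concentration was set by A280 of 5-fold dilutions (ε Tyr 1280, Trp 5690 M⁻¹ cm⁻¹), with pH adjusted by NaOH/HCl. Samples were stirred at 500–600 rpm, 37 °C, and measured directly at 0–168 h. Spectra covered 185–260 nm, 0.1 mm cell, 25 °C, three scans averaged, solvent-subtracted, Savitzky–Golay smoothed, and converted to mean residue ellipticity.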

[3] = Water solubility / peptide concentration needed for amyloid formation; details: pure water

Row | Substance | AFM morphology (in words) [1] | amyloidogenicity overall (in words) [2] | amyloid formation in 10% EtOH (in words) [2] | time to form amyloid in 50% MeOH [2] | amyloid formation in 50% MeOH (in words) [2] | water solubility (in words) [3] | time to form β-sheets / B-type ECD spectrum in water [2] [h] | ECD mean residue ellipticity Θ, positive maximum at 208 nm ([2]; B-type spectrum after 24 hours) | ECD mean residue ellipticity Θ at 202 nm ([2]; 50% MeOH, B-type signal) [deg cm^2 dmol^−1]
1 | GNNQQNY [GNNQQNY, reference compound] | Fibrillar amyloid formation |  |  |  |  |  |  |  | 
2 | LNIQWL [LNIQWL] | granular | remains amyloidogenic |  |  |  |  |  |  | 
3 | LNQQNY [LNQQNY] |  | highly amyloidogenic | forms amyloid very slowly | ≤ 24 h |  |  |  |  | 
4 | LYIQNL [LYIQNL] |  | highly amyloidogenic | form amyloid |  | form amyloid |  |  |  | 
5 | LYIQNY [LYIQNY] |  | highly amyloidogenic | rapid amyloid formation |  | rapid amyloid formation; also recorded: faster assembly | water‐soluble |  |  | 
6 | LYIQWL [LYIQWL] | Fibrillar amyloid formation | highly amyloidogenic | form amyloid |  | form amyloid |  | 1 |  | 
7 | LYQQNY [LYQQNY] |  | highly amyloidogenic | Amyloid formation is confirmed |  | Amyloid formation is confirmed |  |  | ~+57000 deg cm^2 dmol^−1 | 
8 | NNIQWL [NNIQWL] | no evidence of filament formation | did not form amyloid under any of the tested conditions |  |  |  |  |  |  | 
9 | NNQQNL [NNQQNL] | empty AFM image |  |  |  | very slow amyloid formation |  |  |  | 
10 | NNQQNY [NNQQNY] | Fibrillar amyloid formation | highly amyloidogenic | preventing amyloid formation | within hours; also recorded: a few hours | β‐sheets formed; also recorded: forms amyloid in 50% MeOH | highly water‐soluble |  |  | ~53000
11 | NNQQWL [NNQQWL] | no detectable structures | resists amyloid formation |  |  | No amyloid formation was observed |  | > 144 |  | 
